ERb SRC1 inh = blocks coactivator binding to human estrogen receptor beta. Q92731. TR-FRET ER-beta LBD / SRC1-Cy5 peptide binding; receptor agonist-loaded with 1 µM estradiol. inhibition, % at 25.6 µM. 1.3% of 86,000 active. AID 633;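 active = compounds whose percent inhibition of the receptor-coactivator binding signal exceeds about 50% in the single-dose screen, limit read from the data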;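 also: 0% = receptor plus peptide wells without compound and 100% = peptide-only wells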
ERa SRC1 pot = enhances coactivator binding to human estrogen receptor alpha; coactivator binding (% of control), % at 25.6 µM; TR-FRET ERalpha-LBD/SRC-Cy5 coactivator binding, 2 h; 100 = basal binding, no effect; 1.3% of 86,000 active; P03372; in the data active = activity above about 200%;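 also: binding measured in presence of low estradiol as agonist stimulus; 0% = peptide alone without receptor and 100% = receptor with peptide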
SF1 activator = activates the human nuclear receptor SF-1; Q13285; CHO-K1 Gal4-SF-1 LBD luciferase reporter; % increase over DMSO SF-1-specific signal; activation, % at 10 µM; 1.9% of 65,000 active; AID 522;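 active = activation above the mean activation of all tested compounds plus 3 SD, cut at about 50% in these data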
Target sequence (Q13285 whole entry, looked up, the tested form may be a part): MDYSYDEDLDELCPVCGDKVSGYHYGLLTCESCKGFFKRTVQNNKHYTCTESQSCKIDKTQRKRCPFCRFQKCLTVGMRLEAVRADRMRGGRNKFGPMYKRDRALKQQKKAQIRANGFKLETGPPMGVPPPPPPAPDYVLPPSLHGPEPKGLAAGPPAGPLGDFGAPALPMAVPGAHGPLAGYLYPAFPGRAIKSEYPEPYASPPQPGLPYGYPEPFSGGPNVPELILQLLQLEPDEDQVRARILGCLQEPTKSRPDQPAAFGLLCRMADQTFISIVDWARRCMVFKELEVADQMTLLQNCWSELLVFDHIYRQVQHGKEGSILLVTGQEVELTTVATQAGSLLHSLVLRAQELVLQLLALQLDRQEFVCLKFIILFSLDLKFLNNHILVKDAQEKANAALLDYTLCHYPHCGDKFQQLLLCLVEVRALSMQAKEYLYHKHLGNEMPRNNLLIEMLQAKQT
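Compound – one dose, 10 µM compound, 1% DMSO · Test system – transient Gal4-SF-1 LBD reporter, CHO-K1 · Input – 4,000 cells in each well · Read-out basis – percent activation relative to DMSO median and mock-transfected background · Replicates – single measurement per compound · Technique – steady-glow luciferase luminescence, read after 15 min reagent incubation · Timing – 20 h compound treatment, 37 °C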
RORA act = activates the human nuclear receptor RORA; CHO-K1 Gal4-RORA LBD luciferase reporter, luminescence; percent increase over mock-subtracted basal signal; 1.5% of 65,000 active; P35398; activation, % at 10 µM;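 active = activation above the mean of all tested compounds plus 3 SD, cut at about 49% in these data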;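 also: 0% = DMSO-treated RORA cells and 100% = added signal equal to DMSO minus mock-transfected cells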
ERa SRC1 inh = ER-alpha (human) coactivator binding inhibition | P03372 | TR-FRET ER-alpha LBD / SRC-1 peptide, estradiol-bound | AID 629 | inhibition, % at 25.6 µM | 1.7% of 86,000 active; in the data active = inhibition above about 50%;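 also: 0% = receptor plus peptide control and 100% = peptide only without receptor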
PTK2B oligo ant = Pyk2 (human) oligomerization antagonism; 0.83% of 99,000 active; Q14289; z-score (the deposit names both 25 µM and 10 µM); Q293 cells, Pyk2 FERM NanoBiT luminescence; hits give low values;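 active = Z-score of -3 or lower, scaled per plate to the spread of control and sample wells; inactive = z-score above -3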;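 also: negative z-score means lost luminescence so less FERM oligomerization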
* = called active by the depositor; . = no result shown; [ ] = another dose, or the depositor's remark. In the library only some 4.8% were active in any assay of this set; here they are far more common.

SMILES	ERb SRC1 inh	ERa SRC1 pot	SF1 activator	RORA act	ERa SRC1 inh	PTK2B oligo ant
Cn1cc(C(=O)NC2CCCCCCC2)c(=O)c2cc(S(=O)(=O)N3CCCC3)ccc21	11	73	-14	13	44	-1.1
CCOC(=O)c1cc(C#N)c(SCC(=O)c2cc(C#N)c(SC)nc2C)nc1C	32	288*	2	21	35	-2.5
CCn1c(-c2ccccc2Cl)nn(CC(=O)Nc2cc(Cl)ccc2Cl)c1=S	.	.	.	.	.	-0.71
Cc1ccc(-c2nnc(Cc3ccc(Cl)cc3)o2)cc1	0	119	.	.	-2	.
O=C(COc1cccc2cccnc12)Nc1nccs1	3	108	48	75*	1	0.51
Nc1nc(SCC(=O)NCCC(c2ccccc2)c2ccccc2)n[nH]1	-10	102	.	.	-7	.
Cc1c(NC(=O)Cn2nc(C(=O)O)c3ccccc3c2=O)c(=O)n(-c2ccccc2)n1C	1	99	1	-9	0	-4*
CC1=NOC(=O)/C1=C/c1ccc(-c2ccc(Cl)cc2)o1	8	44	.	.	64*[fluorescence artefact?]	-1.4
CCN(CC)S(=O)(=O)c1cccc(C(=O)Nc2ccc(Cl)cn2)c1	2	124	27	10	4	-0.63
Clc1cccc(-c2ccc(/C=N/n3cnnc3)o2)c1Cl	31	118	.	.	51*[fluorescence artefact?]	-0.32
CC1CCC2(CC1)N=C(N)Nc1nc3ccccc3n12 (configuration not stated)	4	38	.	.	63*[fluorescence artefact?]	-0.41
CCCCOC(=O)n1c(=O)oc2cc(S(=O)(=O)N3CCCCC3)ccc21	.	.	0	-4	.	-3.1*
O=C1C2C3C=CC(C3=C(c3ccccc3)c3ccccc3)C2C(=O)N1Cc1ccccc1 (configuration not stated)	-26	92	.	.	-3	1.4
O=C(Cn1[nH]c(=O)c2ccccc2c1=O)N1CC=C(c2ccccc2)CC1	0	111	.	.	-4	-0.02
Cc1ccc(C(=O)N2CCN(c3ccc(NC(=O)c4ccc(Br)o4)cc3)CC2)cc1	7	101	.	.	8	-0.73
O=C(Nc1cc(C(F)(F)F)cc(C(F)(F)F)c1)c1ccc(Cn2cc(C(F)(F)F)ccc2=O)cc1	.	.	.	.	.	-0.89
Cc1cc(N2CCCC2=O)c(N)cc1N	0	85	-12	3	-1	0.74
O=C(COC(=O)c1ccccc1NC(=O)c1ccco1)NCC1CCCCC1	.	.	.	.	.	-0.42
COC(=O)c1ccc(C(=O)OC)c(NC(=O)c2cc3ccccc3o2)c1	19	364*[fluorescence artefact?]	20	-2	15	.
CCOC(=O)CC1C(=O)NCCN1S(=O)(=O)c1ccc(Cl)cc1Cl (configuration not stated)	.	.	.	.	.	0.71
O=C(O)c1ccccc1Nc1ccccc1C(=O)O	.	.	.	.	.	0.36
CC(=O)Nc1nc(COc2ccc3ccccc3c2)cs1	2	111	.	.	4	-0.4
Clc1cc(Cl)c2nc(N3CCCCC3)sc2c1	-1	105	61*	24	-1	-0.1
COc1cccc2cc(C(=O)N3CCc4ccccc43)c(=O)oc12	-2	115	10	-8	0	-3*
O=C1c2ccccc2S(=O)(=O)N1CC1CC(c2ccccc2)=NO1 (configuration not stated)	-6	122	30	49*	-1	0.77
SMILES	ERb SRC1 inh	ERa SRC1 pot	SF1 activator	RORA act	ERa SRC1 inh	PTK2B oligo ant
O=C(CSc1ncnc2c1oc1ccccc12)NC1CCCCC1	51*[fluorescence artefact?]	289*[fluorescence artefact?]	1	5	56*[fluorescence artefact?]	.
CCCCCOC(=O)Cn1c(N2CCCCCC2)nc2c1c(=O)[nH]c(=O)n2C	-19	94	-12	-2	-15	-0.32
CSc1nc(NCc2ccco2)c2sc3nc(C(C)C)c4c(c3c2n1)CC(C)(C)OC4	.	.	.	.	.	-0.32
O=C(c1ccccc1)c1ccc2nc[nH]c2c1	2	86	24	14	-4	-0.8
c1ccc(-n2ncc3c(NCc4cccs4)ncnc32)cc1	1	97	51*	30	-10	-2.5
Cc1ccnc(NS(=O)(=O)c2ccc(NC(=O)Cc3cccs3)cc2)n1	62*	49	4	1	67*	0.57
O=C(CSc1ccc(Cl)cc1)Nc1ccc(N2CCN(C(=O)c3ccco3)CC2)cc1	29	60	16	-5	64*[fluorescence artefact?]	-0.4
COc1cccc(-c2cc(C(=O)N3CCN(c4ncccn4)CC3)c3ccccc3n2)c1	-9	98	16	-2	-3	-1.4
CCSc1nnc(NC(=O)c2ccc(C)o2)s1	-4	97	46	34	3	0.07

Screens (PubChem)
